Data on 26 molecules can be found in ChEMBL document CHEMBL1132723, “Potent 1,3-disubstituted-9H-pyrido[3,4-b]indoles as new lead compounds in antifilarial chemotherapy” (1999).

Assay [1] has as its system Acanthocheilonema viteae. Kind of assay: In vivo anti-filarial (macrofilaricidal) activity at an ip dose of 50 mg/kg (for 5 days) against A. viteae in Mastomys coucha. The format is functional. The following applies: route intraperitoneal. A digest of the protocol: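 Infected *Mastomys coucha* were dosed for 5 consecutive days, either 50 mg/kg ip or 200 mg/kg orally. Compounds were given as fine suspensions in 1% Tween 80. Each dose level used two to three animals, with at least two replicates to confirm activity. Micro- and macrofilaricidal action was scored by the cited earlier method.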

Assay [2] concerns Acanthocheilonema viteae. Kind of assay: In vivo anti-filarial (microfilaricidal) activity at an ip dose of 50 mg/kg (for 5 days) against A. viteae in Mastomys coucha. The note with it: route intraperitoneal. In kind it is functional. A digest of the protocol: (§1)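 Acanthocheilonema viteae infection in Mastomys coucha; compounds given as fine suspensions in 1% Tween 80 for 5 consecutive days, 50 mg/kg ip and/or 200 mg/kg orally. Micro- and macrofilaricidal action and sterilisation of surviving female worms were scored. Two to three animals per dose level, with at least two replicate experiments.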

Assay [3] relates to Acanthocheilonema viteae. Kind of assay: Antifilarial activity as percent of surviving A. viteae in Mastomys coucha sterlized after an intraperitoneal dose of 50 mg/kg (for 5 days). The format is functional. A digest of the protocol: as §1
The subject of assay [4] is Mus musculus. Description: In vivo anti-filarial (maf-macrofilaricidal) activity at an ip dose of 100 mg/kg (for 5 days) against Brugia malayi. The format is functional. The following applies: route intraperitoneal.
The test system of assay [5] is Mus musculus. Kind of assay: In vivo anti-filarial (mif-microfilaricidal) activity at an ip dose of 100 mg/kg (for 5 days) against Brugia malayi. In kind it is functional. The following applies: route intraperitoneal.
The subject of assay [6] is Rattus norvegicus. Description: (§2) In vivo anti-filarial (maf-macrofilaricidal) activity at an ip dose of 30 mg/kg (for 5 days) against Litomosoides carinii in cotton rats. In kind it is functional. The following applies: route intraperitoneal. A digest of the protocol: (§3)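 Cotton rats (Sigmodon hispidus), 6 weeks old, infected with Litomosoides carinii through the mite vector Liponyssus bacoti. Animals with ≥250 microfilariae/5 mm blood were used. Dosed 30 mg/kg ip for 5 consecutive days as a 1% Tween 80 suspension. Blood microfilariae were checked before treatment and weekly until day 42, when animals were killed and adult male and female worms examined.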

In assay [7] the test system is Rattus norvegicus. Description: In vivo anti-filarial (mif-microfilaricidal) activity at an ip dose of 75 mg/kg (for 5 days) against Litomosoides carinii in cotton rats. The format is functional. The following applies: route intraperitoneal.
For assay [8], the system named is Mus musculus. Kind of assay: Antifilarial activity evaluated as percent of surviving Brugia malayi that were sterlized after an ip dose of 50 mg/kg (for 5 days). The format is functional. The following applies: route intraperitoneal. Summed up:
(§4)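 Male Mastomys, 6 weeks old, each inoculated with 50 infective Brugia malayi larvae recovered from infected Aedes aegypti. Screening followed the A. viteae protocol, with a 1% Tween 80 suspension for 5 days at 50 mg/kg ip or 250 mg/kg orally. Micro- and macrofilaricidal action and sterilisation of surviving females were scored. Two to three animals per dose.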

Assay [9] concerns Mus musculus. Description: In vivo anti-filarial (maf-macrofilaricidal) activity at an ip dose of 50 mg/kg (for 5 days) against Brugia malayi. In kind it is functional. The note with it: route intraperitoneal. A digest of the protocol: (§5)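 Male *Mastomys* infected at 6 weeks old with *B. malayi* larvae were dosed for 5 days, 50 mg/kg ip or 250 mg/kg orally, as a 1% Tween 80 suspension. Screening followed the *A. viteae* scheme. Micro- and macrofilaricidal action and sterilization of surviving female worms were scored. Each dose used two to three animals, with at least duplicate confirmation.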

Assay [10] relates to Mus musculus. Kind of assay: In vivo anti-filarial (maf-macrofilaricidal) activity at an po dose of 250 mg/kg (for 5 days) against Brugia malayi. In kind it is functional. Summed up: as §5
Assay [11] concerns Mus musculus. Description: In vivo anti-filarial (mif-microfilaricidal) activity at an ip dose of 50 mg/kg (for 5 days) against Brugia malayi. The format is functional. The following applies: route intraperitoneal. A digest of the protocol: as §5
Assay [12] has as its system Mus musculus. Description: In vivo anti-filarial (mif-microfilaricidal) activity at an po dose of 250 mg/kg (for 5 days) against Brugia malayi. In kind it is functional. Summed up:
as §4

Assay [13] concerns Rattus norvegicus. Kind of assay: Antifilarial activity evaluated as percent of surviving Litomosoides carinii in cotton rats that were sterlized after an ip dose of 30 mg/kg (for 5 days). In kind it is functional. The following applies: route intraperitoneal. A digest of the protocol: as §3
The test system of assay [14] is Rattus norvegicus. The assay is described as §2. The following applies: route intraperitoneal. The format is functional. Summed up:
(§6)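 They received 30 mg/kg ip for 5 consecutive days as a 1% Tween 80 suspension. Blood microfilariae were counted before treatment and then weekly until day 42. Animals were then killed and adult worm condition scored.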
This is another data set of the same source.

The subject of assay [15] is Rattus norvegicus. Description: In vivo anti-filarial (mif-microfilaricidal) activity at an ip dose of 30 mg/kg (for 5 days) against Litomosoides carinii in cotton rats. In kind it is functional. The following applies: route intraperitoneal. Summed up:
as §6

In assay [16] the test system is Acanthocheilonema viteae. Kind of assay: In vivo anti-filarial (mif-microfilaricidal) activity at an ip dose of 200 mg/kg (for 5 days) against A. viteae in Mastomys coucha.
Assay [17] relates to Acanthocheilonema viteae. Description: In vivo anti-filarial (mif-macrofilaricidal) activity at an oral dose of 200 mg/kg (for 5 days) against A. viteae in Mastomys coucha.
Assay [18] concerns Mus musculus. Kind of assay: In vivo anti-filarial (mif-microfilaricidal) activity at an oral dose of 200 mg/kg (for 5 days) against A. viteae in Mastomys coucha. The format is functional. Summed up:
as §1

Assay [19] deals with Acanthocheilonema viteae. Kind of assay: In vivo anti-filarial (maf-macrofilaricidal) activity at an oral dose of 200 mg/kg (for 5 days) against A. viteae in Mastomys coucha.

Where “and” joins values, the source holds several entries; their conditions need not be identical. Identical values can stand only once.

Consider `NC(=O)c1cc2c([nH]c3ccccc32)c(-c2cccs2)n1`, for which the values for the Activity with Acanthocheilonema viteae [1] and with Acanthocheilonema viteae [2] were 0% and 93%, respectively.

Turning to `Cc1ccc(-c2[nH]c(CO)cc3c4ccccc4nc2-3)cc1`, the Activity with Acanthocheilonema viteae [1] was 0%; with Acanthocheilonema viteae [2], 0%; in the assay on Acanthocheilonema viteae [3] it was 40%.

Regarding `COC(=O)c1cc2c([nH]c3ccccc32)c(-c2ccc(C)cc2)n1`, the Activity in the assay on Acanthocheilonema viteae [1] stood at 100%; with Acanthocheilonema viteae [2] it was 0%.

Regarding `CCN(CC)C(=O)N1CCN(C)CC1.O=C(O)CC(O)(CC(=O)O)C(=O)O` [DIETHYLCARBAMAZINE CITRATE], the Activity with Mus musculus [4] stood at 0%; in the assay with Acanthocheilonema viteae [1], 0%; in the assay with Mus musculus [5], 90%; in the assay on Acanthocheilonema viteae [2], 90%; in the assay on Rattus norvegicus [6], 0%; in the assay with Rattus norvegicus [7] it was 90%.

With `COC(=O)c1cc2c([nH]c3ccccc32)c(-c2cccc(Cl)c2)n1`, the Activity with Acanthocheilonema viteae [1] is recorded as 81%; in the assay on Acanthocheilonema viteae [2], 0%.

In the case of `NC(=O)c1cc2c([nH]c3ccccc32)c(-c2ccsc2)n1`, the values for the Activity in the assay on Acanthocheilonema viteae [1] and in the assay on Acanthocheilonema viteae [2] were 89% and 0%, respectively.

As for `NC(=O)c1cc2c([nH]c3ccccc32)c(-c2ccc(Cl)cc2)n1`, the results for the Activity in the assay on Acanthocheilonema viteae [1], in the assay on Acanthocheilonema viteae [2] and in the assay on Acanthocheilonema viteae [3] were 0%, 0% and 60%, respectively.

In the case of `NC(=O)c1cc2c([nH]c3ccccc32)c(-c2cccc(Br)c2)n1`, the results for the Activity in the assay with Acanthocheilonema viteae [1] and in the assay with Acanthocheilonema viteae [2] were 69% and 0%, respectively.

`NC(=O)c1cc2c([nH]c3ccccc32)c(-c2ccccc2Cl)n1`: the Activity worked out at 86% in the assay on Acanthocheilonema viteae [1], 44% with Acanthocheilonema viteae [2] and 100% in the assay on Acanthocheilonema viteae [3].

For `NC(=O)c1cc2c([nH]c3ccccc32)c(-c2cccc(Cl)c2)n1`, the Activity in the assay with Acanthocheilonema viteae [1] was found to be 0%; in the assay on Acanthocheilonema viteae [2], 84%; with Acanthocheilonema viteae [3], 50%.

For the molecule `OCc1cc2c([nH]c3ccccc32)c(-c2ccc(F)cc2)n1`, the Activity in the assay on Acanthocheilonema viteae [1] is listed as 75%; in the assay with Acanthocheilonema viteae [2], 0%.

Regarding `COC(=O)C1Cc2c([nH]c3ccccc23)C(c2ccsc2)N1` (stereo not given), the Activity is recorded as 57% in the assay on Acanthocheilonema viteae [1] and 0% in the assay on Acanthocheilonema viteae [2].

As for `COC(=O)c1cc2c([nH]c3ccccc32)c(-c2ccccc2F)n1`, the Activity in the assay with Acanthocheilonema viteae [1] was found to be 44%; with Acanthocheilonema viteae [2], 0%.

For the molecule `COC(=O)C1Cc2c([nH]c3ccccc23)C(c2ccc(C)cc2)N1` (stereo not given), the results for the Activity with Acanthocheilonema viteae [1] and in the assay on Acanthocheilonema viteae [2] were 90% and 0%, respectively.

For `COC(=O)c1cc2c([nH]c3ccccc32)c(-c2ccsc2)n1`, the Activity in the assay on Acanthocheilonema viteae [1] is listed as 60%; in the assay with Acanthocheilonema viteae [2], 0%.

Take `COC(=O)C1Cc2c([nH]c3ccccc23)C(c2ccc(Cl)cc2)N1` (stereo not given): the Activity in the assay with Acanthocheilonema viteae [1] came to 39%; in the assay with Acanthocheilonema viteae [2], 94%; in the assay on Acanthocheilonema viteae [3] it was 100%.

Regarding `OCc1cc2c([nH]c3ccccc32)c(-c2ccc(Cl)cc2)n1`, the Activity was 85% with Mus musculus [8]; 56% in the assay with Acanthocheilonema viteae [1]; 62% with Mus musculus [9]; 56% and 69% in the assay on Mus musculus [10]; 76% in the assay on Acanthocheilonema viteae [2]; 0% in the assay with Mus musculus [11]. Besides, the Activity in the assay with Acanthocheilonema viteae [3] is reported as 75%; with Mus musculus [12], 0%; with Rattus norvegicus [13], 0%; in the assay with Rattus norvegicus [14] it was 95%; with Rattus norvegicus [15], 29%; with Acanthocheilonema viteae [16] it was 0%. The molecule further gave an Activity with Acanthocheilonema viteae [17] of 94%.

`COC(=O)c1cc2c([nH]c3ccccc32)c(-c2cccc(Br)c2)n1`: the results for the Activity with Acanthocheilonema viteae [1], with Acanthocheilonema viteae [2] and in the assay on Acanthocheilonema viteae [3] were 84%, 0% and 100%, respectively.

As to `COC(=O)C1Cc2c([nH]c3ccccc23)C(c2ccc(F)cc2)N1` (stereo not given), the Activity in the assay on Acanthocheilonema viteae [1] is given as 25%; in the assay with Acanthocheilonema viteae [2], 0%.

For `COC(=O)C1Cc2c([nH]c3ccccc23)C(c2cccc(Br)c2)N1` (stereo not given), the Activity was 0% in the assay with Acanthocheilonema viteae [1] and 90% in the assay on Acanthocheilonema viteae [2].

Consider `COC(=O)C1Cc2c([nH]c3ccccc23)C(c2ccccc2Cl)N1` (stereo not given), for which the Activity with Acanthocheilonema viteae [1] is 93%; in the assay on Acanthocheilonema viteae [2], 0%; in the assay on Mus musculus [18], 0%; in the assay with Rattus norvegicus [13] it was 88%; with Rattus norvegicus [6], 20%; in the assay on Rattus norvegicus [15], 0%. Moreover, in the assay on Acanthocheilonema viteae [19], the Activity came out at 0%.

Regarding `COC(=O)c1cc2c([nH]c3ccccc32)c(-c2cccs2)n1`, the Activity in the assay with Acanthocheilonema viteae [1] was found to be 45%; in the assay with Acanthocheilonema viteae [2], 62%; in the assay with Acanthocheilonema viteae [3], 0%.

Consider `COC(=O)C1Cc2c([nH]c3ccccc23)C(c2cccc(Cl)c2)N1` (stereo not given), for which the Activity in the assay with Acanthocheilonema viteae [1] is 50%; in the assay with Acanthocheilonema viteae [2], 0%.

On to `COC(=O)c1cc2c([nH]c3ccccc32)c(-c2ccc(F)cc2)n1`, for which the Activity in the assay with Acanthocheilonema viteae [1] was found to be 56%; in the assay with Acanthocheilonema viteae [2] it was 0%; in the assay with Acanthocheilonema viteae [3] it was 67%.

Take `NNC(=O)c1cc2c([nH]c3ccccc32)c(-c2ccsc2)n1`: the results for the Activity with Acanthocheilonema viteae [1] and with Acanthocheilonema viteae [2] were 0% and 91%, respectively.

For the molecule `COC(=O)c1cc2c([nH]c3ccccc32)c(-c2ccccc2Cl)n1`, the values for the Activity in the assay on Acanthocheilonema viteae [1] and in the assay with Acanthocheilonema viteae [2] were 94% and 0%, respectively.
